Source: PubChem
HTR2A ag: mouse Htr2a agonists via beta-arrestin recruitment, primary screen, cell-based, luminescence; 5-hydroxytryptamine receptor 2A (Mus musculus), P35363; CHO-K1 mHTR2A beta-arrestin complementation; percent of 30 µM serotonin response; activation, % at 7.6 µM; 360,000 compounds, 0.66% hits;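 active = activation above a run cutoff, the mean activation of all tested compounds plus 3 SD, cut at about 14% in these data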
ANO1 activ: TMEM16A chloride channel activators or potentiators, primary screen, cell-based, HTS; 340,000 compounds, 0.3% hits; HEK293 TMEM16A/YFP-H148Q/I152L, iodide quench fluorescence; active compounds read low; AID 623877, 2012; B-score at 10 µM; Anoctamin-1 (Mus musculus), Q8BHY3;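 active = fluorescence-ratio B-score plate-corrected deviation score at least 3 library SD below zero, with starting fluorescence score within 5 deviations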;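 note: channel opened by trigger with iodide after compound preincubation; score built on the fluorescence ratio of max minus min over baseline; more negative score means more quench and so TMEM16A activation or potentiation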
beta cell repl: inducers of MIN6 beta-cell proliferation, primary screen, ATP luminescence, uHTS. proliferation, % at 10 µM. AID 2380, 2010. 330,000 compounds, 0.29% hits. MIN6 cells proliferation, ATPlite luminescence, 48 h; cells starved in 0.2% serum; 100% = growth in 10% serum;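 active = compounds whose signal lies at least 3.5 SD above the mean of all wells on their plate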
MC4R antagonist: MC4R antagonists of cAMP signaling, primary screen, cell-based, TR-FRET, antagonist arm of biased-ligand search; Melanocortin receptor 4 (Homo sapiens), P32245; MC4R-expressing cells, MTII-stimulated cAMP, LANCE TR-FRET; inhibition, % at 6.5 µM; 360,000 compounds, 0.48% hits; AID 540295, 2011;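 active = inhibition above its plate's cutoff, the mean of tested wells on that plate plus 3 SD, cut at about 29% in these data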
Target sequence (P32245 whole entry, looked up): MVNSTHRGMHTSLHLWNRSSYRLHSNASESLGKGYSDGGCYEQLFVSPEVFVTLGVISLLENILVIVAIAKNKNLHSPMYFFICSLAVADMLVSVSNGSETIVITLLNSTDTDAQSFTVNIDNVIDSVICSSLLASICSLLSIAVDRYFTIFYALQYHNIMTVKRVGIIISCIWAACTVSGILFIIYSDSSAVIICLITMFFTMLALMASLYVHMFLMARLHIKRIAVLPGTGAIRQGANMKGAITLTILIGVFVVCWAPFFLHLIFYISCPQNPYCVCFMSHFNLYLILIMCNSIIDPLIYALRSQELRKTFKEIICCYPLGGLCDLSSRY
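System: U2OS-MC4R stable cell line; Technique: Eu-cAMP/anti-cAMP TR-FRET, emission 671 nm; Repeats: single well per compound; Also added: Melanotan II; Dosing: one concentration, 6.5 µM nominal; Schedule: 30-min compound, 1-h challenge, 1-h detection, room temperature.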
TMEM16A inh: TMEM16A chloride channel inhibitors, primary screen, cell-based, HTS; Anoctamin-1 (Mus musculus), Q8BHY3; normalized B-score (activity score, 25-100; higher = stronger inhibition) at 10 µM; HEK293 TMEM16A/YFP iodide influx fluorescence, ionomycin; 310,000 compounds, 1.2% hits;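 active = ratio plate-corrected score three or more library SD toward inhibition, starting fluorescence score within five deviations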;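 note: score derived from kinetic fluorescence span divided by baseline fluorescence per well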
MC4R barr agon: MC4R agonists recruiting beta-arrestin, primary screen, cell-based, luminescence, agonist arm of biased-ligand search | Melanocortin receptor 4 (Homo sapiens), P32245 | activation, % at 8.9 µM | U2OS MC4R beta-arrestin complementation; percent of melanotan II response, DMSO zero | AID 540308, 2011 | 360,000 compounds, 0.98% hits;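 active = activation above a per-plate cutoff, the mean activation of sample wells on that plate plus 3 SD, cut at about 8% in these data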
MC4R barr conf: MC4R beta-arrestin agonists, retest, confirmation, cell-based, luminescence, U2OS; shares compounds with MC4R barr agon; U2OS MC4R beta-arrestin recruitment; scaled DMSO 0%, Melanotan II 100%; activation, % at 8.9 µM; 2,400 compounds, 31% hits;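 active = mean activation across replicates above the hit cutoff set in the earlier primary screen, cut at about 8% in these data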
MOR DOR agonist: agonists of MOR-DOR heterodimerization, counter-screen for MC4R biased agonist project, cell-based, luminescence | activation, % at 9.2 µM | U2OS PathHunter beta-arrestin, beta-gal luminescence; percent of deltorphin B response, DMSO zero | shares compounds with MC4R barr agon | AID 602194, 2012 | 2,400 compounds, 5.8% hits;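 active = mean activation across replicates exceeds the hit threshold derived in the earlier primary screen, cut at about 18% in these data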
Numbers stand for hits; - = inactive; . = no result shown. The list is not random: actives were taken first. Their share in the collection is about 3.4%.

SMILES	HTR2A ag	ANO1 activ	beta cell repl	MC4R antagonist	TMEM16A inh	MC4R barr agon	MC4R barr conf	MOR DOR agonist
COC(=O)c1sc2nc(C)nc(SCC(=O)Nc3sccc3C(N)=O)c2c1C	-	-	-	-	.	19	-	-
Cc1ccc(C(=O)Nc2oc(-c3ccccc3)cc2C#N)cc1	-	-	-	-	-	12	-	-
COc1ccc(Cl)cc1C(=O)NNC(=O)CNC(=O)c1ccc(C)s1	-	-	-	-	.	-	.	.
O=C(Nc1ccc(O)cc1)c1cc2ccccc2c(=O)s1	-	-	-	-	-	-	.	.
COc1ccc(NC(=O)CSc2ccc(-c3cccnc3)nn2)c(OC)c1	-	-	-	-	-	-	.	.
Oc1ccccc1C=NNc1nc2ccccc2s1	-	-	.	-	.	-	.	.
COc1ccccc1-c1cnc(C(O)c2ccc(F)cc2C)[nH]1 (centres undefined)	-	.	.	-	.	-	.	.
O=c1cc(/C=C/c2ccccc2)oc2c1ccc1ccccc12	-	-	-	-	-	29	16	-
C=C(C)c1cccc(C(C)(C)NC(=O)N(Cc2ccccc2)Cc2ccco2)c1	-	-	-	-	-	17	-	-
COc1ccc(-c2n[nH]c(=S)n2/N=C/C=C/c2ccccc2OC)cc1	-	-	-	-	-	11	-	-
CCn1c2ccccc2c2cc(NC(=O)CSc3nnc(-c4ccc(OC)cc4)n3N)ccc21	-	-	-	-	-	20.6	11.5	19.6
Cn1c(Cc2ccccc2)nnc1SCC(=O)Nc1ccc(N2CCOCC2)cc1	-	-	-	-	-	-	.	.
Clc1cc(/C=N\NC2=NCCN2)cc(Cl)n1	-	-	-	-	-	-	.	.
CCCNC(=O)C1(C)CCN(C(=O)c2ccc(C)c(F)c2)C1 (centres undefined)	-	.	.	-	.	-	.	.
Cc1ccc(S(=O)(=O)N2CCCCC2)cc1C(=O)OC1CCCCC1=O (centres undefined)	-	-	-	-	-	-	.	.
CCOc1ccc(Br)cc1S(=O)(=O)Nc1ccc(C(=O)Nc2ccc(C)cc2)cc1	-	-	-	-	-	10	-	-
CCc1nonc1NC(=O)c1oc2ccc(F)cc2c1C	-	-	-	-	-	-	.	.
Cc1cccc(C(=O)Oc2ccc(/C=N/NC(=O)c3ccc(O)cc3)cc2)c1	-	-	-	-	-	16	-	-
Cc1cccc(N2CCN(C(=O)CCC(=O)N3CC(C)Oc4ccc(C)cc43)CC2C)c1 (centres undefined)	-	-	-	-	-	-	.	.
CCOC(=O)c1c(C)[nH]c(C(=O)Cn2nnc(-c3ccccc3)n2)c1C	-	-	-	-	-	13	-	-
CNC(=O)/C(C#N)=C/c1ccc(-c2nc3ccccc3s2)o1	-	-	-	-	-	38	-	-
CCc1cc2cccc(C)c2nc1SCC(=O)NC1CCCC1	-	-	-	-	-	-	.	.
